The values below come from PMC6190495 (Journal of Pharmaceutical Analysis, 2018).

Like-named read-outs stand apart in the source and are kept apart here.

Data set [1] is classed as in vivo, human. The following applies: for Tmax / concentration at 2 h / half-life: human, po; for AUC0-t: single oral tablet 4/1.25 mg, fasting, mean ± SD. The procedure, abridged:
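Ten healthy Chinese volunteers, fasted at least 10 h overnight, took one oral ACE-inhibitor/diuretic combination tablet (4 mg/1.25 mg) with 240 mL warm water. Blood was drawn into two K2EDTA tubes pre-dose and at 0.25–48 h. One tube was spun (3000 rpm, 10 min) for plasma and the other kept as whole blood, both stored at −80 °C. Parent drugs were extracted by acetonitrile precipitation and the metabolite by 14% perchloric acid, then measured by LC-MS/MS against internal standard. AUC0-t ran to 6 h for the ACE inhibitor and to 48 h otherwise.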

The conditions of data set [2]: cited from earlier work.
For data set [3] the following is noted: cited from earlier work. This is another data set of the same source.
The mark [4] stands for this setting: whole blood, dose 1.5 mg, indapamide sustained-release tablets, ref 11.
Setting [5] is: whole blood, dose 1.5 mg, indapamide sustained-release tablets, ref 21.

Consider `CC1Cc2ccccc2N1NC(=O)c1ccc(Cl)c(S(N)(=O)=O)c1` (stereo not shown) [Indapamide, indapamide], for which the Tmax is 1.8 ± 0.8 h in data set [1] (plasma); 1.6 ± 0.6 h in data set [1] (whole blood); 2.4 ± 1.1 h in data set [2] (whole blood, dose 1.25 mg); 10.3 ± 5.3 h in data set [2] (setting [4]); 8.0 ± 3.0 h in data set [2] (setting [5]). Besides, the concentration at 2 h in data set [1] (plasma) is 5.32 ng/mL; in data set [1] (whole blood), 14.9 ng/mL. Also, the half-life in data set [1] (plasma) was 13.4 ± 2.4 h; in data set [1] (whole blood), 13.5 ± 1.6 h. Besides, the AUC0-t in data set [1] (whole blood, t = 48 h) is 0.882 ± 0.126 µg·h/mL; in data set [2] (whole blood, dose 1.25 mg, t = 96 h), 1.152 ± 0.429 µg·h/mL; in data set [2] (whole blood, dose 1.5 mg, indapamide sustained-release tablets, t = 96 h, ref 11) it was 1.318 ± 0.303 µg·h/mL; in data set [2] (whole blood, dose 1.5 mg, indapamide sustained-release tablets, t = 96 h, ref 21), 1.268 ± 0.279 µg·h/mL. Further, the Cmax in data set [2] (setting [4]) is 43.6 ± 16.1 ng/mL; in data set [2] (setting [5]), 41.1 ± 7.6 ng/mL. In data set [3], the “Binding to the red blood cell” value is recorded as “high binding to the red blood cell”.
Turning to `CCC[C@H](N[C@@H](C)C(=O)N1[C@H](C(=O)O)C[C@@H]2CCCC[C@@H]21)C(=O)OCC` [Perindopril, perindopril], the Tmax was 0.65 ± 0.1 h in data set [1] (plasma); 0.7 ± 0.2 h in data set [1] (whole blood); 0.66 ± 0.2 h in data set [2] (plasma, dose 4 mg, ref 16); 0.66 ± 0.2 h in data set [2] (plasma, dose 4 mg, ref 22); 0.75 h in data set [2] (plasma, dose 4 mg, ref 24). Further, the results for the concentration at 2 h in data set [1] (plasma) and in data set [1] (whole blood) were 11.1 ng/mL and 7.35 ng/mL, respectively. For the same molecule, the half-life in data set [1] (plasma) was 0.96 ± 0.3 h; in data set [1] (whole blood), 1.11 ± 0.4 h. The AUC0-t is 0.0514 ± 0.0128 µg·h/mL in data set [1] (plasma, t = 6 h); 0.0703 ± 0.0144 µg·h/mL in data set [2] (plasma, dose 4 mg, t = 5 h); 0.0417 ± 0.01 µg·h/mL in data set [2] (plasma, dose 4 mg, t = 96 h); 0.106 ± 0.032 µg·h/mL in data set [2] (plasma, dose 4 mg, t = 120 h). Also, the Cmax in data set [2] (plasma, dose 4 mg, ref 16) is given as 36.5 ± 11.4 ng/mL; in data set [2] (plasma, dose 4 mg, ref 22) it was 63.9 ± 18.0 ng/mL; in data set [2] (plasma, dose 4 mg, ref 24) it was 72 ± 20 ng/mL. In addition, the Binding in blood entry in data set [3] is “bind mainly to plasma protein in blood”.
With `CCC[C@H](N[C@@H](C)C(=O)N1[C@H](C(=O)O)C[C@@H]2CCCC[C@@H]21)C(=O)O` [Perindoprilat, perindoprilat], the time of peak concentration (Tmax) is 6.4 ± 1.3 h in data set [1] (plasma); 5.8 ± 1.1 h in data set [1] (whole blood); 6.3 ± 1.2 h in data set [2] (plasma, dose 4 mg, ref 22); 4.3 ± 2.9 h in data set [2] (plasma, dose 4 mg, ref 23); 6 h in data set [2] (plasma, dose 4 mg, ref 24). Also, the concentration at 2 h in data set [1] (plasma) is 2.49 ng/mL; in data set [1] (whole blood) it was 1.31 ng/mL. The half-life in data set [1] (plasma) was 17 ± 6.5 h; in data set [1] (whole blood), 18.2 ± 7.3 h. The AUC0-t in data set [1] (plasma, t = 48 h) was 0.108 ± 0.0347 µg·h/mL; in data set [2] (plasma, dose 4 mg, t = 72 h, ref 22) it was 0.111 ± 0.0184 µg·h/mL; in data set [2] (plasma, dose 4 mg, t = 72 h, ref 23) it was 0.092 ± 0.03 µg·h/mL; in data set [2] (plasma, dose 4 mg, t = 120 h), 0.191 ± 0.076 µg·h/mL. Further, the Cmax was 5 ± 2 ng/mL in data set [2] (plasma, dose 4 mg, one significant digit); 5.91 ± 2.9 ng/mL in data set [2] (plasma, dose 4 mg, ref 22); 4.9 ± 2.7 ng/mL in data set [2] (plasma, dose 4 mg, ref 24).
